Measurements taken from ChEMBL document CHEMBL1154511, “Synthesis and biological evaluation of amide derivatives of diflunisal as potential anti-inflammatory agents” (2009).

What was measured:
Format in all cases: functional
Mus musculus [1] = assay: Antiinflammatory activity in mouse assessed as inhibition of xylene-induced ear edema at 40 mg/kg, po
Method in brief: (§1)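 Male and female Kunming mice (20–26 g) given the test substance by the oral route at 40 mg/kg. Percent inhibition was scored in the xylene-induced ear edema model (anti-inflammatory) or the acetic acid-induced writhing model (analgesic).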

Mus musculus [2] = assay: Analgesic activity in Kunming mouse assessed as inhibition of acetic acid-induced writhing response at 40 mg/kg, po; method in brief: as §1
Mus musculus [3] = assay: Antiinflammatory activity in orally dosed mouse assessed as inhibition of xylene-induced ear edema; conditions: po
Method in brief: (§2)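 Male and female Kunming mice (20–26 g) dosed orally. ED50 was determined in the xylene-induced ear edema model (anti-inflammatory) or the acetic acid-induced writhing model (analgesic).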

Rattus norvegicus = assay: Antiinflammatory activity in rat assessed as inhibition of carrageenan-induced paw edema
Mus musculus [4] = assay: Analgesic activity in orally dosed Kunming mouse assessed as inhibition of acetic acid-induced writhing response; conditions: po; method in brief: as §2

Row | SMILES | inhibition in vivo at 40 mg/kg (Mus musculus [1]) | inhibition in vivo at 40 mg/kg (Mus musculus [2]) | ED50 (Mus musculus [3]) | ED50 (Rattus norvegicus) | ED50 (Mus musculus [4])
1 | CCN(CC)C(=O)c1cc(-c2ccc(F)cc2F)ccc1OC(=O)c1ccccc1 | 65.2% | 0% | 25.7 mg/kg | – | –
2 | Cc1ccccc1NC(=O)c1cc(-c2ccc(F)cc2F)ccc1OC(=O)c1ccccc1 | 21.4% | 20.8% | – | – | –
3 | CC(=O)Oc1ccc(-c2ccc(F)cc2F)cc1C(=O)Nc1cc(C)ccc1C | 22% | 13.2% | – | – | –
4 | CCNC(=O)c1cc(-c2ccc(F)cc2F)ccc1OC(C)=O | 5.38% | 23.9% | – | – | –
5 | CC(=O)Oc1ccc(-c2ccc(F)cc2F)cc1C(=O)NC1CCCCC1 | 0% | 15.6% | – | – | –
6 | CC(=O)Oc1ccc(-c2ccc(F)cc2F)cc1C(=O)O | 13.7% | 0% | – | – | –
7 | CC(=O)Oc1ccc(-c2ccc(F)cc2F)cc1C(=O)NN1CCOCC1 | 0% | 28.5% | – | – | –
8 | O=C(Oc1ccc(-c2ccc(F)cc2F)cc1C(=O)Nc1ccccc1)c1ccccc1 | 19.8% | 5.57% | – | – | –
9 | CC(=O)Oc1ccc(-c2ccc(F)cc2F)cc1C(=O)Nc1ccc(Cl)cc1 | 0% | 29.9% | – | – | –
10 | CC(=O)Oc1ccc(-c2ccc(F)cc2F)cc1C(=O)NCc1ccccc1 | 34.1% | 16.6% | – | – | –
11 | CC(=O)Oc1ccc(-c2ccc(F)cc2F)cc1C(=O)Nc1ccccc1 | 23.2% | 8.9% | – | – | –
12 | CC(=O)Oc1ccc(-c2ccc(F)cc2F)cc1C(=O)Nc1ccc(C)cc1 | 36.4% | 31% | – | – | –
13 | O=C(Oc1ccc(-c2ccc(F)cc2F)cc1C(=O)O)c1ccccc1 | 16.1% | 7.97% | – | – | –
14 | CC(=O)Oc1ccc(-c2ccc(F)cc2F)cc1C(=O)Nc1cccc(C)c1 | 12.8% | 19% | – | – | –
15 | CC(=O)Oc1ccc(-c2ccc(F)cc2F)cc1C(=O)Nc1ccccc1Cl | 41.4% | 11.7% | – | – | –
16 | O=C(O)c1cc(-c2ccc(F)cc2F)ccc1O [DIFLUNISAL] | 39.9% | 8.33% | – | 59.6 mg/kg | –
17 | CNC(=O)c1cc(-c2ccc(F)cc2F)ccc1OC(=O)c1ccccc1 | 68.9% | 47.5% | 24.2 mg/kg | – | 43.8 mg/kg
18 | CNC(=O)c1cc(-c2ccc(F)cc2F)ccc1OC(C)=O | 48.8% | 29.9% | – | – | –
19 | CN1CCN(C(=O)c2cc(-c3ccc(F)cc3F)ccc2OC(=O)c2ccccc2)CC1 | 27.5% | 88.3% | – | – | –
20 | CC(=O)Oc1ccc(-c2ccc(F)cc2F)cc1C(=O)Nc1ccccc1C | 19.6% | 12.3% | – | – | –
